Data reported in ChEMBL document CHEMBL5674889, “Enhanced JunD/RSK3 signalling due to loss of BRD4/FOXD3/miR-548d-3p axis determines BET inhibition resistance” (2020).
The source made the active and inactive calls.

Columns and labels:
Format in all cases: functional, cell-based
MDA-MB-231 [1] = test: Antiproliferative activity in human JUND-overexpressing MDA-MB-231 cells assessed as tumor sphere formation at 1 uM by Tumor sphere assay
BT-549 [2] = test: Antiproliferative activity in human JUND-knockdown BT-549 cells assessed as cell viability at 1 uM by CellTiter-Glo luminescent cell viability assay
Method in brief: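 Stable JUND-knockdown (shRNA, puromycin 1.0 μg/ml selection) or JUND-overexpressing clones and vector controls, seeded 3000 cells/well and adhered overnight, then given DMSO or JQ1 (1 μM) for 48 h. Read-out CellTiter-Glo luminescence normalized to DMSO control; triplicates, mean ± SD, one-way ANOVA.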

BT-549 [3] = test: Effect on human RPS6KA2-knockdown BT-549 cells assessed as RSK3 protein expression at 1 uM by Western blot analysis
MDA-MB-231 [4] = test: Effect on human MDA-MB-231 cells assessed as EGFR protein expression at 1 uM by Western blot analysis
MDA-MB-231 [5] = test: Antiproliferative activity in human MDA-MB-231 cells assessed as cell growth inhibition for 48 hrs in the presence of […] at 1 uM by CCK-8 assay

Measured: Activity

Cc1sc2c(c1C)C(c1ccc(Cl)cc1)=N[C@@H](CC(=O)OC(C)(C)C)c1nnc(C)n1-2
active: MDA-MB-231 [1] | BT-549 [2] | BT-549 [3] | MDA-MB-231 [4] | MDA-MB-231 [5]
